Measured values: ChEMBL document CHEMBL1129629, “Orally active, nonpeptide vasopressin V2 receptor antagonists: a novel series of 1-[4-(benzoylamino)benzoyl]-2,3,4,5-tetrahydro-1H-benzazepines and related compounds” (J Med Chem, 1996)

Columns and labels:
[1] = molecular target: T1, Vasopressin V1a receptor (Rattus norvegicus, UniProt P30560); test: Displacement of [3H]AVP from AVP-V1a receptor binding site in rat liver
Method in brief: (§1)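 Radioligand competition with [3H]AVP on plasma membrane preparations, rat liver for V1a and rat kidney for V2. […] Assays run in duplicate. Reported intraassay variation is under 3% and interassay variation under 20%.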

[2] = molecular target: T2, Vasopressin V2 receptor (Rattus norvegicus, UniProt Q00788); test: Displacement of [3H]-AVP from its AVP-V2 receptor binding site in rat kidney
Method in brief: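 Radioligand competition with [3H]AVP on plasma membrane preparations, rat liver for V1a and rat kidney for V2. Assays run in duplicate. Reported intraassay variation is under 3% and interassay variation under 20%.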

[3] = system: Rattus norvegicus; test: Dose(mg/kg) required for a 3-fold increase in the 2-h urine volume over the control rats.; type: functional
Method in brief: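 Hydrated conscious rats, compound given orally at three or four doses. Spontaneously voided urine collected every 2 h over 8 h. ED3 (mg/kg) read from the dose–response curve as the dose giving a 3-fold rise in 2-h urine volume over control rats. ">" means no 3-fold rise at the highest dose tested.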

[4] = molecular target: T1, Vasopressin V1a receptor; test: Compound was tested for its ability to displace [3H]AVP from its specific binding sites in Rat liver (AVP-V1a receptor).; method in brief: as §1
[5] = molecular target: T2, Vasopressin V2 receptor; test: Compound was tested for its ability to displace [3H]AVP from its specific binding sites in rat Kidney (AVP-V2 receptor).; method in brief: as §1
[6] = system: Rattus norvegicus; test: UV values mean 2-h urine volume (mL) when the compound was administered orally at a dose of 10 mg/kg; type: functional; conditions: route oral
Method in brief: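 Conscious rats dosed orally at 10 mg/kg, with urine voided spontaneously. The value is urine volume (mL) collected over the first 2 h, given as mean ± SEM of 4 rats and set against control rats (n = 4).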

T2 sequence (Q00788 whole entry): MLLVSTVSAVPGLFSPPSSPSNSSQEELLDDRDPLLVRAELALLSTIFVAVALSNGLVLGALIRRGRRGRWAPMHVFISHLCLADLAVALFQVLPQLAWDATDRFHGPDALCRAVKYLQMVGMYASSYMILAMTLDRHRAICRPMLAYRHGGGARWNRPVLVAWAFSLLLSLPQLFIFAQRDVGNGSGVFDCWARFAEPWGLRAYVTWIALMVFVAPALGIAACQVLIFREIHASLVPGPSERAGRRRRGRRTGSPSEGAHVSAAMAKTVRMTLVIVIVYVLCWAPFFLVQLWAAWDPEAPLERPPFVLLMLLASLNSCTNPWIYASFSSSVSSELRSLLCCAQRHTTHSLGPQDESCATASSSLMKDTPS
T1 sequence (P30560 whole entry): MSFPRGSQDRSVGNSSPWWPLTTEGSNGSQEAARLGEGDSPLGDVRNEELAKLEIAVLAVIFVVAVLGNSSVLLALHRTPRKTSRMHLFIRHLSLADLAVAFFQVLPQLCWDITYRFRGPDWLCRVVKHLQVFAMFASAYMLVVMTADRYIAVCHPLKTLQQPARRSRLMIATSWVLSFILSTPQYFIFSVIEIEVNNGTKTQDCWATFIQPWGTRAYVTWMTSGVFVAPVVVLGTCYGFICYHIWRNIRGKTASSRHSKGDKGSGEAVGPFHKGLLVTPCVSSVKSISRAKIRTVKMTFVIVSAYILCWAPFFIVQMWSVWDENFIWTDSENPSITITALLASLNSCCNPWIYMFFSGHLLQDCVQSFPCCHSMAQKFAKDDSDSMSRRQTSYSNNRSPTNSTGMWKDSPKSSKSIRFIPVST

| IC50 [1] | IC50 [2] | IC50 [4] | IC50 [5] | Structure (SMILES) | ED3 [3] | Activity [6] |
| --- | --- | --- | --- | --- | --- | --- |
| 74000 nM | > 100000 nM | – | – | CC(=O)Nc1ccc(C(=O)N2CCCc3ccccc32)cc1 | – | – |
| 26000 nM | 44 nM | – | – | Cc1ccc(C(=O)Nc2ccc(C(=O)N3CCCC(N(C)C)c4ccccc43)cc2)cc1 (stereo not given) | – | – |
| > 100000 nM | 1200 nM | – | – | Cc1ccc(C(=O)Nc2ccc(C(=O)N3CCCc4ccccc43)cc2)cc1C | – | – |
| – | – | 2300 nM | 58 nM | CC(=O)O/N=C1\CCCN(C(=O)c2ccc(NC(=O)c3ccccc3C)cc2)c2ccccc21 | > 30 mg/kg | – |
| 1000 nM | 77 nM | – | – | COc1ccccc1C(=O)Nc1ccc(C(=O)N2CCCC(N(C)C)c3ccccc32)cc1 (stereo not given) | – | – |
| 1900 nM | 190 nM | – | – | CN(C)C1CCCN(C(=O)c2ccc(NC(=O)c3ccccc3N)cc2)c2ccccc21 (stereo not given) | – | – |
| 9400 nM | 82 nM | – | – | O=C(Nc1ccc(C(=O)N2CCCc3ccccc32)cc1)c1cc(Cl)cc(Cl)c1 | – | – |
| 720 nM | 24 nM | – | – | CNC1CCCN(C(=O)c2ccc(NC(=O)c3ccccc3C)cc2)c2ccccc21 (stereo not given) | 4.6 mg/kg | 8.3 mL |
| > 100000 nM | > 100000 nM | – | – | CCCCOc1ccc(C(=O)Nc2ccc(C(=O)N3CCCc4ccccc43)cc2)cc1 | – | – |
| 2300 nM | 6100 nM | – | – | O=C(CCc1ccccc1)Nc1ccc(C(=O)N2CCCc3ccccc32)cc1 | – | – |
| 88000 nM | 22000 nM | – | – | O=C(Nc1ccccc1C(=O)N1CCCc2ccccc21)c1ccccc1 | – | – |
| 1800 nM | 170 nM | – | – | Cc1ccccc1C(=O)Nc1ccc(C(=O)N2CCN(C)Cc3ccccc32)cc1 | – | – |
| 2600 nM | 20 nM | – | – | CN(C)C1CCCN(C(=O)c2ccc(NC(=O)c3cc(Cl)cc(Cl)c3)cc2)c2ccccc21 (stereo not given) | – | – |
| 3200 nM | 1000 nM | – | – | O=C(Cc1ccccc1)Nc1ccc(C(=O)N2CCCc3ccccc32)cc1 | – | – |
| 6400 nM | – | – | – | O=C(Nc1ccc(C(=O)N2CCCc3ccccc32)cc1)c1cccc(Cl)c1 | – | – |
| – | – | 7800 nM | 790 nM | O=C(Nc1ccc(C(=O)N2CCCCc3ccccc32)cc1)Oc1ccccc1 | – | – |
| 3200 nM | 25 nM | – | – | Cc1ccccc1C(=O)Nc1ccc(C(=O)N2CCCC(N(C)CC#N)c3ccccc32)cc1 (stereo not given) | >30 mg/kg | – |
| 2200 nM | 1800 nM | – | – | COc1ccc(C(=O)Nc2ccc(C(=O)N3CCCc4ccccc43)cc2)cc1 | – | – |
| 2800 nM | 140 nM | – | – | O=C(Nc1ccc(C(=O)N2CCCC(N3CCCCC3)c3ccccc32)cc1)c1ccccc1Cl (stereo not given) | – | – |
| 16000 nM | 640 nM | – | – | CC(=O)Nc1ccccc1C(=O)Nc1ccc(C(=O)N2CCCC(N(C)C)c3ccccc32)cc1 (stereo not given) | – | – |
| 760 nM | 180 nM | – | – | O=C(Nc1ccccc1)Nc1ccc(C(=O)N2CCCCc3ccccc32)cc1 | – | – |

| IC50 [1] | IC50 [2] | IC50 [4] | IC50 [5] | Structure (SMILES) | ED3 [3] | Activity [6] |
| --- | --- | --- | --- | --- | --- | --- |
| – | – | – | – | Cc1ccccc1C(=O)Nc1ccc(C(=O)N2CCCC(N(C)CC(N)=O)c3ccccc32)cc1 (stereo not given) | 6.4 mg/kg | 6.2 mL |
| 1200 nM | 22 nM | – | – | CCCN(C)C1CCCN(C(=O)c2ccc(NC(=O)c3ccccc3C)cc2)c2ccccc21 (stereo not given) | 4.9 mg/kg | 8.3 mL |
| 630 nM | 300 nM | – | – | Cc1ccccc1C(=O)Nc1ccc(C(=O)N2CCOCc3ccccc32)cc1 | – | – |
| 980 nM | 29 nM | – | – | CCOC(=O)CN(C)C1CCCN(C(=O)c2ccc(NC(=O)c3ccccc3C)cc2)c2ccccc21 (stereo not given) | >30 mg/kg | – |
| 14000 nM | > 100000 nM | – | – | CCOc1ccc(C(=O)Nc2ccc(C(=O)N3CCCc4ccccc43)cc2)cc1 | – | – |
| 2500 nM | 1600 nM | – | – | O=C(c1ccc(NS(=O)(=O)c2ccccc2)cc1)N1CCCCc2ccccc21 | – | – |
| 2800 nM | – | – | – | COc1cccc(C(=O)Nc2ccc(C(=O)N3CCCc4ccccc43)cc2)c1 | – | – |
| 1600 nM | 29 nM | – | – | CCNC1CCCN(C(=O)c2ccc(NC(=O)c3ccccc3C)cc2)c2ccccc21 (stereo not given) | 8 mg/kg | 5.4 mL |
| 3200 nM | 150 nM | – | – | CC(=O)NC1CCCN(C(=O)c2ccc(NC(=O)c3ccccc3C)cc2)c2ccccc21 (stereo not given) | >30 mg/kg | – |
| 1400 nM | – | – | – | Cc1ccccc1C(=O)Nc1ccc(C(=O)N2CCCC(N(C)C)c3ccccc32)cc1 (stereo not given) [MOZAVAPTAN] | 3.8 mg/kg | 12.3 mL |
| 2600 nM | 71 nM | – | – | CN(C)C1CCCN(C(=O)c2ccc(NC(=O)c3ccccc3[N+](=O)[O-])cc2)c2ccccc21 (stereo not given) | – | – |
| 3300 nM | 210 nM | – | – | Cc1ccc(C(=O)Nc2ccc(C(=O)N3CCCc4ccccc43)cc2)c(C)c1 | – | – |
| 2800 nM | 96 nM | – | – | CNC(=O)NC1CCCN(C(=O)c2ccc(NC(=O)c3ccccc3C)cc2)c2ccccc21 (stereo not given) | – | – |
| 4300 nM | 7100 nM | – | – | CCCC(=O)Nc1ccc(C(=O)N2CCCc3ccccc32)cc1 | – | – |
| 1910 nM | 2100 nM | – | – | COc1ccccc1C(=O)Nc1ccc(C(=O)N2CCCc3ccccc32)cc1 | – | – |
| 1600 nM | 420 nM | – | – | O=C(Nc1ccc(C(=O)N2CCCc3ccccc32)cc1)c1ccccc1Cl | – | – |
| > 100000 nM | 40000 nM | – | – | O=C(Nc1cccc(C(=O)N2CCCc3ccccc32)c1)c1ccccc1 | – | – |
| 2400 nM | 8100 nM | – | – | CC(C)C(=O)Nc1ccc(C(=O)N2CCCc3ccccc32)cc1 | – | – |
| > 100000 nM | 250 nM | – | – | O=C(Nc1ccc(C(=O)N2CCCc3ccccc32)cc1)c1ccc(Cl)cc1Cl | – | – |
| 4000 nM | 6400 nM | – | – | O=C(Nc1ccc(C(=O)N2CCCc3ccccc32)cc1)c1ccco1 | – | – |
| 10000 nM | 1400 nM | – | – | Cc1ccc(C(=O)Nc2ccc(C(=O)N3CCCc4ccccc43)cc2)cc1 | – | – |

| IC50 [1] | IC50 [2] | IC50 [4] | IC50 [5] | Structure (SMILES) | ED3 [3] | Activity [6] |
| --- | --- | --- | --- | --- | --- | --- |
| 5100 nM | 1900 nM | – | – | O=C(Nc1ccc(C(=O)N2CCCc3ccccc32)cc1)c1ccc(Cl)cc1 | – | – |
| 2400 nM | 14 nM | – | – | Cc1cccc(C(=O)Nc2ccc(C(=O)N3CCCC(N(C)C)c4ccccc43)cc2)c1 (stereo not given) | >30 mg/kg | – |
| 16000 nM | 760 nM | – | – | O=C(Nc1ccc(C(=O)N2CCCc3ccccc32)cc1)c1cccc([N+](=O)[O-])c1 | – | – |
| > 100000 nM | 6500 nM | – | – | O=C(Nc1ccc(C(=O)N2CCCc3ccccc32)cc1)c1ccc([N+](=O)[O-])cc1 | – | – |
| 7700 nM | 4100 nM | – | – | Cc1ccccc1C(=O)Nc1ccc(C(=O)N2CCOc3ccccc32)cc1 | – | – |
| 3000 nM | 27 nM | – | – | CN(C)C1CCCN(C(=O)c2ccc(NC(=O)c3ccccc3)cc2)c2ccccc21 (stereo not given) | >30 mg/kg | – |
| 140 nM | 29 nM | – | – | Cc1ccccc1C(=O)Nc1ccc(C(=O)N2CCCC(O)c3ccccc32)cc1 (stereo not given) | – | 3.6 mL |
| 3100 nM | 680 nM | – | – | Cc1cccc(C(=O)Nc2ccc(C(=O)N3CCCc4ccccc43)cc2)c1 | – | – |
| 390 nM | 32 nM | – | – | Cc1ccccc1C(=O)Nc1ccc(C(=O)N2CCCC(N)c3ccccc32)cc1 (stereo not given) | – | – |
| 1600 nM | – | – | – | O=C(Nc1ccc(C(=O)N2CCCc3ccccc32)cc1)c1ccccc1 | – | – |
| 1400 nM | – | – | – | Cc1ccccc1C(=O)Nc1ccc(C(=O)N2CCCc3ccccc32)cc1 | – | – |
| 890 nM | 50 nM | – | – | CCCNC1CCCN(C(=O)c2ccc(NC(=O)c3ccccc3C)cc2)c2ccccc21 (stereo not given) | 6.6 mg/kg | 5.6 mL |
| 2700 nM | 530 nM | – | – | O=C(Nc1ccc(C(=O)N2CCCc3ccccc32)cc1)c1ccccc1[N+](=O)[O-] | – | – |
| 45 nM | 29 nM | – | – | O=C(Nc1ccc(C(=O)N2CCCCc3ccccc32)cc1)c1ccccc1Cl | – | – |
| 1300 nM | 13 nM | – | – | CN(C)C1CCCN(C(=O)c2ccc(NC(=O)c3ccc(Cl)cc3Cl)cc2)c2ccccc21 (stereo not given) | – | – |
| 1200 nM | 110 nM | – | – | Cc1ccccc1C(=O)Nc1ccc(C(=O)N2CCCOc3ccccc32)cc1 | – | – |
| 19000 nM | 1000 nM | – | – | Cc1ccccc1C(=O)N(C)c1ccc(C(=O)N2CCCC(N(C)C)c3ccccc32)cc1 (stereo not given) | – | – |
| 11000 nM | 7600 nM | – | – | O=C(Nc1ccc(C(=O)N2CCCc3ccccc32)cc1)c1cccnc1 | – | – |
| 1700 nM | 1700 nM | – | – | O=C(Nc1ccc(C(=O)N2CCCc3ccccc32)cc1)c1ccsc1 | – | – |
| 5100 nM | 400 nM | – | – | Cc1ccccc1C(=O)Nc1ccc(C(=O)N2CCN(C)c3ccccc32)cc1 | – | – |
| 3000 nM | 27 nM | – | – | CN(C)C1CCCN(C(=O)c2ccc(NC(=O)c3ccccc3Cl)cc2)c2ccccc21 (stereo not given) | 4.2 mg/kg | 7 mL |
